Assay results reported in ChEMBL document CHEMBL5120760, “Terpenoids and Meroterpenoids from Cultures of Two Grass-Associated Species of Amylosporus (Basidiomycota)” (J Nat Prod, 2022).
Values after ≈ are worked out from the molar mass of the structure shown.

What was measured:
Bacillus subtilis = assay: Antibacterial activity aginst Bacillus subtilis DSM 10 assessed as inhibition of bacterial growth incubated for overnight by serial dilution method; type: functional
Staphylococcus aureus = assay: Antibacterial activity against Staphylococcus aureus DSM 346 assessed as inhibition of bacterial growth incubated for overnight by serial dilution method; type: functional
[1] = test system: Chromobacterium violaceum; assay: Antibacterial activity against Chromobacterium violaceum DSM 30191 assessed as inhibition of bacterial growth incubated for overnight by serial dilution method; type: functional
Escherichia coli = assay: Antibacterial activity against Escherichia coli DSM 1116 assessed as inhibition of bacterial growth incubated for overnight by serial dilution method; type: functional
Micrococcus luteus = assay: Antibacterial activity against Micrococcus luteus DSM 1790 assessed as inhibition of bacterial growth incubated for overnight by serial dilution method; type: functional
Mucor hiemalis = assay: Antifungal activity against Mucor hiemalis DSM 2656 assessed as inhibition of fungal growth incubated for overnight by serial dilution method; type: functional
L929 = assay: Cytotoxicity against mouse L929 cells assessed as inhibition of cell proliferation incubated for 5 days by MTT assay; type: functional, cell-based; conditions: L929, 120 h
How it was run: (§1)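 Colorimetric MTT tetrazolium assay, with epothilone B (1 mg/mL stock) as the positive control. IC50 was determined.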

KB 3-1 = assay: Cytotoxicity against human KB 3-1 cells assessed as inhibition of cell proliferation incubated for 5 days by MTT assay; type: functional, cell-based; conditions: KB 3-1, 120 h; how it was run: as §1
SK-OV-3 = assay: Cytotoxicity against human SK-OV-3 cells assessed as inhibition of cell proliferation incubated for 5 days by MTT assay; type: functional, cell-based; conditions: SK-OV-3, 120 h; how it was run: as §1
Wickerhamomyces anomalus = assay: Antifungal activity against Pichia anomala DSM 6766 assessed as inhibition of fungal growth incubated for overnight by serial dilution method; type: functional, organism-based
Rhodotorula glutinis = assay: Antifungal activity against Rhodotorula glutinis DSM 10134 assessed as inhibition of fungal growth incubated for overnight by serial dilution method; type: functional, organism-based
[2] = test system: Schizosaccharomyces pombe; assay: Antifungal activity against Schizosaccharomyces pombe DSM 70572 assessed as inhibition of fungal growth incubated for overnight by serial dilution method; type: functional, organism-based
Pseudomonas aeruginosa = assay: Antibacterial activity against Pseudomonas aeruginosa PA 14 assessed as inhibition of bacterial growth incubated for overnight by serial dilution method; type: functional, organism-based
[3] = test system: Mycolicibacterium smegmatis; assay: Antibacterial activity against Mycobacterium smegmatis ATCC 700084 assessed as inhibition of bacterial growth incubated for overnight by serial dilution method; type: functional

| Compound | MIC (Bacillus subtilis) [µg/mL] | MIC (Staphylococcus aureus) [µg/mL] | MIC (Mucor hiemalis) [µg/mL] | IC50 (L929) [µM] | IC50 (KB 3-1) [µM] | further results |
| --- | --- | --- | --- | --- | --- | --- |
| CC(C)=CCC/C(C)=C/Cc1c(O)cc(C)c(C(=O)O)c1O | 66.7 (≈ 219 µM) | 66.7 (≈ 219 µM) | – | – | – | – |
| CN(C)[C@@H]1C(=O)C(C(N)=O)=C(O)[C@@]2(O)C(=O)C3=C(O)c4c(O)cccc4[C@@](C)(O)[C@H]3[C@H](O)[C@@H]12 | 3.33 (≈ 7.23 µM) | 0.4 (≈ 0.869 µM) | – | – | – | MIC [1]: 1.7 µg/mL (≈ 3.69 µM); MIC (Escherichia coli): 8.3 µg/mL (≈ 18 µM); MIC (Micrococcus luteus): 0.83 µg/mL (≈ 1.8 µM) |
| CC(C)=CCC/C(C)=C/Cc1c(O)c(Cl)c(C)c(C=O)c1O | 2.1 (≈ 6.5 µM) | 1.04 (≈ 3.22 µM) | 33.3 (≈ 103 µM) | 18 | 7.7 | IC50 (SK-OV-3): 5.6 µM |
| NYSTATIN | – | – | 16.7 | – | – | MIC (Wickerhamomyces anomalus): 16.7 µg/mL; MIC (Rhodotorula glutinis): 4.2 µg/mL; MIC [2]: 16.7 µg/mL |
| C/C(=C\c1csc(C)n1)[C@@H]1C[C@@H]2O[C@]2(C)CCC[C@H](C)[C@H](O)[C@@H](C)C(=O)C(C)(C)[C@@H](O)CC(=O)O1 [PATUPILONE] | – | – | – | 0.0014 | 6.9e-05 | – |
| CC(C)=CCc1c(C)c(C(=O)O)c(O)c(CC=C(C)C)c1O | 66.7 (≈ 219 µM) | 66.7 (≈ 219 µM) | 66.7 (≈ 219 µM) | 59.2 | 42.7 | – |
| CC(C)=CCC/C(C)=C/Cc1c(O)cc(C)c(C=O)c1O | 4.2 (≈ 14.6 µM) | 8.33 (≈ 28.9 µM) | 16.7 (≈ 57.8 µM) | 66 | 62.5 | MIC (Micrococcus luteus): 33.3 µg/mL (≈ 116 µM) |
| GENTAMICIN | – | – | – | – | – | MIC (Pseudomonas aeruginosa): 0.4 µg/mL |
| CC(C)=CCc1c(C)cc(O)c(CC=C(C)C)c1O | 33.3 (≈ 128 µM) | 33.3 (≈ 128 µM) | 33.3 (≈ 128 µM) | 53.8 | 57.7 | – |
| NC[C@H]1O[C@H](O[C@H]2[C@H](O)[C@@H](O[C@H]3O[C@H](CO)[C@@H](O)[C@H](N)[C@H]3O)[C@H](N)C[C@@H]2N)[C@H](O)[C@@H](O)[C@@H]1O [KANAMYCIN] | – | – | – | – | – | MIC [3]: 1.7 µg/mL (≈ 3.51 µM) |
